Measurements as given in ChEMBL document CHEMBL3526105, “Cytochrome P450-mediated oxidative metabolism of abused synthetic cannabinoids found in K2/Spice: identification of novel cannabinoid receptor ligands” (Drug Metab Dispos, 2012).
The source made the active and inactive calls. No cut-off for these calls is given here.

Tests used:
Cytochrome P450 2C9 [1] = molecular target: T1, Cytochrome P450 2C9 (Homo sapiens, UniProt P11712); experiment: Drug metabolism assessed as intrinsic clearance for human recombinant CYP2C9-mediated compound formation per nmol protein treated with JWH-018 at 10 uM after 90 mins; format: ADME; details: recombinant enzyme, 1.5 h
Cytochrome P450 2D6 [2] = molecular target: T2, Cytochrome P450 2D6 (Homo sapiens, UniProt P10635); experiment: Drug metabolism assessed as intrinsic clearance for human recombinant CYP2D6-mediated compound formation per nmol protein treated with JWH-018 at 10 uM after 90 mins; format: ADME; details: recombinant enzyme, 1.5 h
Liver microsome [3] = experiment: Drug metabolism in human liver microsomes assessed as intrinsic clearance per mg protein treated with AM2201; format: ADME
Cytochrome P450 1A2 [4] = molecular target: T3, Cytochrome P450 1A2 (Homo sapiens, UniProt P05177); experiment: Drug metabolism assessed as intrinsic clearance for human recombinant CYP1A2-mediated compound formation per nmol protein treated with AM2201 at 10 uM after 90 mins; format: ADME; details: recombinant enzyme, 1.5 h
T3 sequence (P05177 whole entry): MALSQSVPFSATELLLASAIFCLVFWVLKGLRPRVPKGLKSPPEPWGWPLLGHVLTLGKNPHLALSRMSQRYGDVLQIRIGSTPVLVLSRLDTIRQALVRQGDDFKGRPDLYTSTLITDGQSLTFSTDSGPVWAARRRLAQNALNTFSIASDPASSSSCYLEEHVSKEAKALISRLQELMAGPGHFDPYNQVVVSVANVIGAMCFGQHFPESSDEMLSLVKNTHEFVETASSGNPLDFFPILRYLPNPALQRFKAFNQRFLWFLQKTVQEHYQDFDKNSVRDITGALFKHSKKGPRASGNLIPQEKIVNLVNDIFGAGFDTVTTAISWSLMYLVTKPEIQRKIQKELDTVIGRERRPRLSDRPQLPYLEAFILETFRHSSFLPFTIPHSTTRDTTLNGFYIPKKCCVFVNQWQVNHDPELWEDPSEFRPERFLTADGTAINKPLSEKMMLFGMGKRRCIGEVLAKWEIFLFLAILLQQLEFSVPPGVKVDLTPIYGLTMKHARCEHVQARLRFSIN

Liver microsome [5] = experiment: Drug level in human liver microsomes treated with AM2201 at 10 uM after 20 mins by LC-MS/MS analysis; format: ADME
How it was run: (§1)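 Pooled human liver microsomes (75 μg) incubated with 10 μM substrate in 0.1 M KPO4 pH 7.4 with NADPH-regenerating system at 37°C. Reaction stopped with ethanol, centrifuged. Analytes quantified by positive-ESI LC-MS/MS against standards matrix-matched in reaction mixture, with confirmation by SRM-triggered enhanced product ion spectra library matching.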

Cannabinoid receptor 1 = Cannabinoid receptor 1 (Mus musculus, UniProt P47746); experiment: Displacement of [3H]CP-55,940 from CB1 receptor in B6SJL mouse brain membrane after 90 mins by liquid scintillation spectrophotometric analysis; format: cell membranes
How it was run: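 B6SJL mouse brain membranes (50 μg) with 0.2 nM [3H]CP-55,940 and competitor at 0.1 nM–10 μM. Buffer 5 mM MgCl2, 50 mM Tris, 0.05% BSA; 90 min at room temperature, triplicate. Nonspecific binding set with 10 μM WIN-55,212-2. Filtered on GF/B, washed with Tris/BSA, counted by scintillation. Specific binding given as % of vehicle.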

[6] = molecular target: Cannabinoid receptor 1 (Mus musculus) (UniProt P47746); experiment: Activation of CB1 receptor in B6SJL mouse brain membrane assessed as [35S]-GTPgammaS binding at 10 uM after 30 mins by liquid scintillation spectrophotometric analysis in presence of O-2050; format: functional, cell membranes
Cytochrome P450 2C19 [7] = molecular target: T4, Cytochrome P450 2C19 (Homo sapiens, UniProt P33261); experiment: Drug metabolism assessed as intrinsic clearance for human recombinant CYP2C19-mediated compound formation per nmol protein treated with JWH-018 at 10 uM after 90 mins; format: ADME; details: recombinant enzyme, 1.5 h
[8] = Drug level in human urine treated with JWH-018 by LC-MS/MS analysis; format: ADME, tissue-based
How it was run: (§2)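 Urine from suspected users (40 μl) incubated with or without β-glucuronidase (1.6 U/μl final) in 0.1 M sodium acetate pH 5.0, 60 min at 37°C with shaking. Analysed by positive-ESI LC-MS/MS against standards matrix-matched in blank pooled human urine, with confirmation by enhanced product ion spectra.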

Cytochrome P450 2C9 [9] = molecular target: T1, Cytochrome P450 2C9; experiment: Drug metabolism assessed as intrinsic clearance for human recombinant CYP2C9-mediated compound formation per nmol protein treated with AM2201 at 10 uM after 90 mins; format: ADME; details: recombinant enzyme, 1.5 h
Liver microsome [10] = experiment: Drug metabolism in human liver microsomes assessed as intrinsic clearance per mg protein treated with JWH-018; format: ADME
Cytochrome P450 2C19 [11] = molecular target: T4, Cytochrome P450 2C19; experiment: Drug metabolism assessed as intrinsic clearance for human recombinant CYP2C19-mediated compound formation per nmol protein treated with AM2201 at 10 uM after 90 mins; format: ADME; details: recombinant enzyme, 1.5 h
[12] = molecular target: Cannabinoid receptor 1 (Mus musculus) (UniProt P47746); experiment: Activation of CB1 receptor in B6SJL mouse brain membrane assessed as [35S]-GTPgammaS binding at 10 uM after 30 mins by liquid scintillation spectrophotometric analysis; format: functional, cell membranes
How it was run: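 Mouse brain membrane homogenate (25 μg; whole B6SJL brains, pooled, Dounce-homogenised, spun 40,000g three times). Incubated with […], 0.1 nM [35S]GTPγS in 20 mM HEPES, 10 mM MgCl2, 100 mM NaCl, 20 U/l adenosine deaminase, 0.05% BSA, 30 min at 30°C, triplicate. Nonspecific binding with 10 μM unlabelled GTPγS. Stopped by GF/B filtration; filters counted by scintillation.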

Cytochrome P450 2D6 [13] = molecular target: T2, Cytochrome P450 2D6; experiment: Drug metabolism assessed as intrinsic clearance for human recombinant CYP2D6-mediated compound formation per nmol protein treated with AM2201 at 10 uM after 90 mins; format: ADME; details: recombinant enzyme, 1.5 h
Cytochrome P450 1A2 [14] = molecular target: T3, Cytochrome P450 1A2; experiment: Drug metabolism assessed as intrinsic clearance for human recombinant CYP1A2-mediated compound formation per nmol protein treated with JWH-018 at 10 uM after 90 mins; format: ADME; details: recombinant enzyme, 1.5 h
Liver microsome [15] = experiment: Drug level in human liver microsomes treated with JWH-018 at 10 uM after 20 mins by LC-MS/MS analysis; format: ADME; how it was run: as §1
Cytochrome b5 = Cytochrome b5 (Homo sapiens, UniProt P00167); experiment: Drug metabolism assessed as cytochrome b5 (unknown origin)-mediated compound formation treated with JWH-018 at 10 uM after 90 mins by LC-MS/MS analysis in presence of oxidoreductase; format: ADME; details: 1.5 h
Cytochrome P450 2E1 [16] = molecular target: T5, Cytochrome P450 2E1 (Homo sapiens, UniProt P05181); experiment: Drug metabolism assessed as human recombinant CYP2E1-mediated (1-(5-fluoro-4-hydroxypentyl)-1H-indol-3-yl)(naphthalen-1-yl)methanone formation at 10 uM after 90 mins by LC-MS/MS analysis; format: ADME; details: recombinant enzyme, 1.5 h
How it was run: (§3)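 Recombinant human CYP2E1 or CYP3A4 (2 pmol) incubated with substrate at 10 μM final, dried from ethanol. Buffer 0.1 M KPO4 pH 7.4 with NADPH-regenerating system, which starts the reaction. 90 min at 37°C, triplicate, with no-substrate, no-protein and no-NADPH controls. Stopped with ethanol, centrifuged, and metabolites quantified by LC-MS/MS.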

Cytochrome P450 3A4 [17] = molecular target: T6, Cytochrome P450 3A4 (Homo sapiens, UniProt P08684); experiment: Drug metabolism assessed as human recombinant CYP3A4-mediated (1-(5-hydroxypentyl)-1H-indol-3-yl)(naphthalen-1-yl)methanone formation at 10 uM after 90 mins by LC-MS/MS analysis; format: ADME; details: recombinant enzyme, 1.5 h; how it was run: as §3
[18] = Drug metabolism in human urine assessed as (1-(5-hydroxypentyl)-1H-indol-3-yl)(naphthalen-1-yl)methanone formation by LC-MS/MS analysis; format: ADME, tissue-based; how it was run: as §2
Cytochrome P450 3A4 [19] = molecular target: T6, Cytochrome P450 3A4; experiment: Drug metabolism assessed as human recombinant CYP3A4-mediated (1-(5-fluoro-4-hydroxypentyl)-1H-indol-3-yl)(naphthalen-1-yl)methanone formation at 10 uM after 90 mins by LC-MS/MS analysis; format: ADME; details: recombinant enzyme, 1.5 h; how it was run: as §3
Cytochrome P450 2E1 [20] = molecular target: T5, Cytochrome P450 2E1; experiment: Drug metabolism assessed as human recombinant CYP2E1-mediated (1-(5-hydroxypentyl)-1H-indol-3-yl)(naphthalen-1-yl)methanone formation at 10 uM after 90 mins by LC-MS/MS analysis; format: ADME; details: recombinant enzyme, 1.5 h; how it was run: as §3
[21] = Drug metabolism in human urine assessed as 5-(3-(1-naphthoyl)-1H-indol-1-yl)pentanoic acid formation by LC-MS/MS analysis; format: ADME, tissue-based; how it was run: as §2
Cytochrome P450 2E1 [22] = molecular target: T5, Cytochrome P450 2E1; experiment: Drug metabolism assessed as human recombinant CYP2E1-mediated 5-(3-(1-naphthoyl)-1H-indol-1-yl)pentanoic acid formation at 10 uM after 90 mins by LC-MS/MS analysis; format: ADME; details: recombinant enzyme, 1.5 h; how it was run: as §3
Cytochrome P450 3A4 [23] = molecular target: T6, Cytochrome P450 3A4; experiment: Drug metabolism assessed as human recombinant CYP3A4-mediated 5-(3-(1-naphthoyl)-1H-indol-1-yl)pentanoic acid formation at 10 uM after 90 mins by LC-MS/MS analysis; format: ADME; details: recombinant enzyme, 1.5 h; how it was run: as §3
[24] = Drug metabolism in human urine assessed as (1-(5-fluoro-4-hydroxypentyl)-1H-indol-3-yl)(naphthalen-1-yl)methanone formation by LC-MS/MS analysis; format: ADME, tissue-based; how it was run: as §2

T6 sequence (P08684 whole entry): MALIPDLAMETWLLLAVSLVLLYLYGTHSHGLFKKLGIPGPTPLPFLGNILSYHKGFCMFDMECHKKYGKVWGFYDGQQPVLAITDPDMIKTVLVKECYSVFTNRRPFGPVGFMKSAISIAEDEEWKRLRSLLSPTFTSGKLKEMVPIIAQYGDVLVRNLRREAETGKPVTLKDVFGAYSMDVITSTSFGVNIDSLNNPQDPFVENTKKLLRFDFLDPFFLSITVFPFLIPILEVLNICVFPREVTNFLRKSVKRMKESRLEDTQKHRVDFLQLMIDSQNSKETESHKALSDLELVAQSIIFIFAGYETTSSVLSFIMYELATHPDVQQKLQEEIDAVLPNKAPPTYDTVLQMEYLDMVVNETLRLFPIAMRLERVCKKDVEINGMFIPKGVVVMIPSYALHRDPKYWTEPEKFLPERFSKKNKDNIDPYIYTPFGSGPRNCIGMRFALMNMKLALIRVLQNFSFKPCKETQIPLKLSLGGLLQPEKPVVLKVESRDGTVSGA
T5 sequence (P05181 whole entry): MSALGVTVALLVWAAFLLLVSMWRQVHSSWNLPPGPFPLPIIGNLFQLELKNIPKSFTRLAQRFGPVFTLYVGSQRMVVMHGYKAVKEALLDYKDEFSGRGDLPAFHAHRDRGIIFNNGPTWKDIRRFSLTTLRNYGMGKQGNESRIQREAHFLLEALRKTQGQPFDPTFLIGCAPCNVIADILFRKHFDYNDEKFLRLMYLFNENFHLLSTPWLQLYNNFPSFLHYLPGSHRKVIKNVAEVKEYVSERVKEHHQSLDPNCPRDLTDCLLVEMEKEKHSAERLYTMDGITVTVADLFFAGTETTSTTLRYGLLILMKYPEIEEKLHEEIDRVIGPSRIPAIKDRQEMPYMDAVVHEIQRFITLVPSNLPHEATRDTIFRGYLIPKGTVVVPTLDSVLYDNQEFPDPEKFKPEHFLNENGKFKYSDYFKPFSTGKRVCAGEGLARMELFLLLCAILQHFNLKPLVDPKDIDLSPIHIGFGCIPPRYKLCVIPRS
T4 sequence (P33261 whole entry): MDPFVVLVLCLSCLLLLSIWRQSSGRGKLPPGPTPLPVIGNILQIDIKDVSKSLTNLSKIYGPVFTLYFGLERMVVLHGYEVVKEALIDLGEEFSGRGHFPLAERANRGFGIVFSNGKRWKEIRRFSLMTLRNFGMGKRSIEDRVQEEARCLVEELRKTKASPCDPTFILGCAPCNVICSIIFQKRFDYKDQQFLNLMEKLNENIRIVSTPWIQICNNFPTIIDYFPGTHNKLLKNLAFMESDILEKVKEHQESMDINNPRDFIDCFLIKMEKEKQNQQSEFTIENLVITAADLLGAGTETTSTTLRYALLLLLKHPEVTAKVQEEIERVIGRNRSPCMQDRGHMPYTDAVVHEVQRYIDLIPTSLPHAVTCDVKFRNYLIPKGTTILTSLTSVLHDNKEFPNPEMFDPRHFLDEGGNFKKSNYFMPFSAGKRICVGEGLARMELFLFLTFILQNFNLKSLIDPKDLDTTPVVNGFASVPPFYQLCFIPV
Cannabinoid receptor 1, sequence (P47746 whole entry): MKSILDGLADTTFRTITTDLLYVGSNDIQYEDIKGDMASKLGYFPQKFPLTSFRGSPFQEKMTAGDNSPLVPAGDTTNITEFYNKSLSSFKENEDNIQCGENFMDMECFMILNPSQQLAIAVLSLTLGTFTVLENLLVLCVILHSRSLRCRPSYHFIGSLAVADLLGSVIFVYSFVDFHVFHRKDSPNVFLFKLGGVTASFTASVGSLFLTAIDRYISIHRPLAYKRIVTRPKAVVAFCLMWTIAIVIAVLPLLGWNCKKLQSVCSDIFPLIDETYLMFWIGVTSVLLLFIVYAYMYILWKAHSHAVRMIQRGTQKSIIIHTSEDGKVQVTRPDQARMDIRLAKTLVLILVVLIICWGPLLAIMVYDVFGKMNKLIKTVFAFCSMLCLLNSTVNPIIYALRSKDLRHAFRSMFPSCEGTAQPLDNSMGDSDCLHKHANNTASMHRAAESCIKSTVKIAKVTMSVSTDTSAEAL
Cannabinoid receptor 1 (Mus musculus), sequence (P47746 whole entry): as above
T1 sequence (P11712 whole entry): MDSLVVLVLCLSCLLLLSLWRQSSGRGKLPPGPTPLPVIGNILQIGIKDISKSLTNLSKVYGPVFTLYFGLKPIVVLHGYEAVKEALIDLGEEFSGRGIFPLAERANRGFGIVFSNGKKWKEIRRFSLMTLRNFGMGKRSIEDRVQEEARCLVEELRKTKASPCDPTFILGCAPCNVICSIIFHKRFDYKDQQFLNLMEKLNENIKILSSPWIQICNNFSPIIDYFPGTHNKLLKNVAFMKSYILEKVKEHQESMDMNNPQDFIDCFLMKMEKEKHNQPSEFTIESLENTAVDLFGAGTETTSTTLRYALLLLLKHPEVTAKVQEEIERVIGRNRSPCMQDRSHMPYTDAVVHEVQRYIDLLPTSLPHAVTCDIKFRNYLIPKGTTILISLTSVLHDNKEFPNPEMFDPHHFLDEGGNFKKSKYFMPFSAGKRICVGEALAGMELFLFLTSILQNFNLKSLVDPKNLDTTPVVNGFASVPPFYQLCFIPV
T2 sequence (P10635 whole entry): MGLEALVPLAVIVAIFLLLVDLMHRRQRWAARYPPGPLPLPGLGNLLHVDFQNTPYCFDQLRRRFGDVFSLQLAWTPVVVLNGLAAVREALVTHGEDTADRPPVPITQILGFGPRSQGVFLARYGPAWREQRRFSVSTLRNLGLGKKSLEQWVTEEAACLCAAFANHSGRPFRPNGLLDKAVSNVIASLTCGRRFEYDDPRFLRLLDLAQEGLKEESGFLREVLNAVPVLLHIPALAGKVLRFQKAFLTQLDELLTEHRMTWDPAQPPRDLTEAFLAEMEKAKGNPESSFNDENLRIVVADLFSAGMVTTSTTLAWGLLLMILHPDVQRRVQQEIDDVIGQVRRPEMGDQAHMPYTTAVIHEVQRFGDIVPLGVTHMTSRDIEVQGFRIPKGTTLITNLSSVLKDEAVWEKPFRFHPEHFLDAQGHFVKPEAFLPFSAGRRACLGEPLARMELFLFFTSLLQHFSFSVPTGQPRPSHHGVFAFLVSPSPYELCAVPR
Cytochrome b5, sequence (P00167 whole entry): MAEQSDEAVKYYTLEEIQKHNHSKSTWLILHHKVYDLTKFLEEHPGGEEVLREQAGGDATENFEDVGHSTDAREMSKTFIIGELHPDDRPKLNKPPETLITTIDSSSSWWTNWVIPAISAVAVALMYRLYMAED

Compound | CL (Cytochrome P450 2C9 [1]) [µL/min] | CL (Cytochrome P450 2D6 [2]) [µL/min] | CLH (Liver microsome [3]) [µL/min/g] | CL (Cytochrome P450 1A2 [4]) [µL/min] | Ki (Cannabinoid receptor 1) [nM] | Activity [6] | CL (Cytochrome P450 2C19 [7]) [µL/min] | Drug metabolism [8] | CL (Cytochrome P450 2C9 [9]) [µL/min] | CLH (Liver microsome [10]) [µL/min/mg] | CL (Cytochrome P450 2C19 [11]) [µL/min] | Activity [12] | CL (Cytochrome P450 2D6 [13]) [µL/min] | CL (Cytochrome P450 1A2 [14]) [µL/min] | Drug metabolism (Liver microsome [15]) | other results
O=C(c1cccc2ccccc12)c1cn(CCCCCO)c2ccccc12 | 1035 | 9.3 | 0.483 | 19 | 35 | inactive | 6.5 | metabolite_detected | 63 | 0.5 | 32 | Active | 3.7 | 157 | – | Drug metabolism (Liver microsome [5]): 8.53 ng/mL
CCCCCCC(C)(C)c1ccc([C@@H]2C[C@H](O)CC[C@H]2CCCO)c(O)c1 | – | – | – | – | – | inactive | – | – | – | – | – | Active | – | – | – | –
O=C(O)CCCCn1cc(C(=O)c2cccc3ccccc23)c2ccccc21 | 0 | 0 | 0.6 | 89 | > 10000 | – | 0 | metabolite_detected | 111 | 0 | 28 | inactive | 0.371 | 23 | – | Drug metabolism (Liver microsome [5]): 4.7 ng/mL
CCCCCn1cc(C(=O)c2cccc3ccccc23)c2cc(O)ccc21 | – | – | 0 | – | – | – | – | – | – | 0.52 | – | – | – | – | metabolite_detected | –
O=C(c1cccc2ccccc12)c1cn(CCCC(O)CF)c2ccccc12 (stereo not given) | – | – | 0.124 | 19 | – | – | – | – | 63 | – | 32 | Active | 3.7 | – | – | –
CCCCCn1cc(C(=O)c2cccc3ccccc23)c2ccc(O)cc21 | – | – | 0 | – | – | – | – | – | – | 1 | – | – | – | – | metabolite_detected | Drug metabolism (Cytochrome b5): metabolite_detected
CCCCCn1cc(C(=O)c2cccc3ccccc23)c2cccc(O)c21 | – | – | 0 | – | – | – | – | – | – | 0 | – | – | – | – | metabolite_detected | –
CC(O)CCCn1cc(C(=O)c2cccc3ccccc23)c2ccccc21 (stereo not given) | 375 | 13.4 | – | – | 15.4 | inactive | 48.7 | metabolite_detected | – | 0.574 | – | Active | – | 306 | – | –
O=C(c1cccc2ccccc12)c1cn(CCCCCF)c2ccccc12 | – | – | – | – | 0.395 | inactive | – | – | – | – | – | Active | – | – | – | Drug metabolism (Cytochrome P450 2E1 [16]): metabolite_not_detected; Drug metabolism (Cytochrome P450 3A4 [17]): metabolite_not_detected; Drug metabolism [18]: metabolite_detected; Drug metabolism (Cytochrome P450 3A4 [19]): metabolite_not_detected; Drug metabolism (Cytochrome P450 2E1 [20]): metabolite_not_detected; Drug metabolism [21]: metabolite_detected; Drug metabolism (Cytochrome P450 2E1 [22]): metabolite_not_detected; Drug metabolism (Cytochrome P450 3A4 [23]): metabolite_not_detected; Drug metabolism [24]: metabolite_detected
CCCCCc1cc(O)c2c(c1)OC(C)(C)[C@@H]1CCC(C)=C[C@@H]21 | – | – | – | – | – | inactive | – | – | – | – | – | Active | – | – | – | –
